Results: ChEMBL document CHEMBL1131143, “Predictive models for GABAA/benzodiazepine receptor subtypes: studies of quantitative structure-activity relationships for imidazobenzodiazepines at five recombinant GABAA/benzodiazepine receptor subtypes [alphaxbeta3gamma2 (x = 1-3, 5, and 6)] via comparative molecular field analysis” (J Med Chem, 1998)

target: T1, GABA-A receptor; alpha-5/beta-3/gamma-2 (Homo sapiens, UniProt P18507+P28472+P31644); experiment: Binding affinity for Gamma-aminobutyric acid A receptor alpha-5-beta-3-gamma-2; type: protein-complex assay
T1 sequence (P18507 whole entry): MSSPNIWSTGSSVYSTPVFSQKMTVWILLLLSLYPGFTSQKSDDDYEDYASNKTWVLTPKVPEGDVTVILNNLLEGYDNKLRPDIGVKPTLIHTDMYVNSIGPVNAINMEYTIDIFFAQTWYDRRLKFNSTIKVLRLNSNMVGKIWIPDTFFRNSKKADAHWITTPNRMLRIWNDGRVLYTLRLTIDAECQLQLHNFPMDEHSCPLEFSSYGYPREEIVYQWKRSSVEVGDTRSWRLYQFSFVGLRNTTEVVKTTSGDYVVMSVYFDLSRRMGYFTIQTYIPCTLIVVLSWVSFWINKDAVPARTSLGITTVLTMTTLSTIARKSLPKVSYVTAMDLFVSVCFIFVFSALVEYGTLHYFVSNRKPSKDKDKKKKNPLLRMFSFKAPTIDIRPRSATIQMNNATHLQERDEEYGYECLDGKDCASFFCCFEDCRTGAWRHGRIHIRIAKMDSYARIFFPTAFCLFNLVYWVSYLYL
T1 sequence (P28472 whole entry): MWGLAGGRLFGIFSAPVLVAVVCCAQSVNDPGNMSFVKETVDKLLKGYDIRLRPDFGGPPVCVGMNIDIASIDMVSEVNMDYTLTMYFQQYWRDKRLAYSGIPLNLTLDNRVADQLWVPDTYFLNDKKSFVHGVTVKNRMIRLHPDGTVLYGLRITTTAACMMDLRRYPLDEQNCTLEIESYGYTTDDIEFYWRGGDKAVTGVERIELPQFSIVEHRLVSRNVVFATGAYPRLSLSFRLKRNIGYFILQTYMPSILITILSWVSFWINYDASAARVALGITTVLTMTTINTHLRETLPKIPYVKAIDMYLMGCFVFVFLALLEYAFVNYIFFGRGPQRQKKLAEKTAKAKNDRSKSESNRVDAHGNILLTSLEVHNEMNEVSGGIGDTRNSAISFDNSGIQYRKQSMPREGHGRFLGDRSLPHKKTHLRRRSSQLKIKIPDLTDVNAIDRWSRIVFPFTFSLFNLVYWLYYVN
T1 sequence (P31644 whole entry): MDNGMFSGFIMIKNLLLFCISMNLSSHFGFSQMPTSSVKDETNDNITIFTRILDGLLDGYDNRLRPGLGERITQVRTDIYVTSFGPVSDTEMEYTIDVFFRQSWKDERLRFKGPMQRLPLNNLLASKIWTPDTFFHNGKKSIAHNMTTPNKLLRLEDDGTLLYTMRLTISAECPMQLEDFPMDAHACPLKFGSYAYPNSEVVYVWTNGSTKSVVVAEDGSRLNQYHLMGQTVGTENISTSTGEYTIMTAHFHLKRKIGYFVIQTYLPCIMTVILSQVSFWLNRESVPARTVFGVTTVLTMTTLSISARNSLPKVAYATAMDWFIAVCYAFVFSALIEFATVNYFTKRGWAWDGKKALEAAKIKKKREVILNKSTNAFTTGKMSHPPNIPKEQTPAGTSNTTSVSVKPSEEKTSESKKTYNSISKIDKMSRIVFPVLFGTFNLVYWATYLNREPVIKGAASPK

First: CCOC(=O)c1ncn2c1[C@H]1CCCN1C(=O)c1cc(C#C[Si](C)(C)C)ccc1-2
Second: C#Cc1ccc2c(c1)C(=O)N1CCC[C@@H]1c1c(C(=O)OCC)ncn1-2
The Ki of the first is higher: over 1000 nM for the first, 7.2 nM for the second.

First: CN1Cc2c(CCl)ncn2-c2ccc(Cl)cc2C1=O
Second: CCCCCc1ncn2c1CN(C)C(=O)c1cc(Cl)ccc1-2
The Ki of the first is 13-fold lower: 28.5 nM for the first, 369 nM for the second.

Going from `CN1Cc2c(C(=O)OCC3CC3)ncn2-c2ccc(Cl)cc2C1=O` to `CCOC(=O)c1ncn2c1CN(C)C(=O)c1cc(C#C[Si](C)(C)C)ccc1-2`, the Ki falls from 9.8 nM to 5 nM (2-fold). The second binds more tightly here.

With `COc1ccc2c(c1)C(=O)N(C)Cc1c(C(=O)OC(C)(C)C)ncn1-2` the Ki was 0.293 nM.

target: GABA-A receptor; alpha-6/beta-3/gamma-2 (Homo sapiens, UniProt P18507+P28472+Q16445); experiment: Binding affinity against Gamma-aminobutyric acid A receptor alpha-6-beta-3-gamma-2; type: protein-complex assay
Sequence (Q16445 whole entry, one chain of several): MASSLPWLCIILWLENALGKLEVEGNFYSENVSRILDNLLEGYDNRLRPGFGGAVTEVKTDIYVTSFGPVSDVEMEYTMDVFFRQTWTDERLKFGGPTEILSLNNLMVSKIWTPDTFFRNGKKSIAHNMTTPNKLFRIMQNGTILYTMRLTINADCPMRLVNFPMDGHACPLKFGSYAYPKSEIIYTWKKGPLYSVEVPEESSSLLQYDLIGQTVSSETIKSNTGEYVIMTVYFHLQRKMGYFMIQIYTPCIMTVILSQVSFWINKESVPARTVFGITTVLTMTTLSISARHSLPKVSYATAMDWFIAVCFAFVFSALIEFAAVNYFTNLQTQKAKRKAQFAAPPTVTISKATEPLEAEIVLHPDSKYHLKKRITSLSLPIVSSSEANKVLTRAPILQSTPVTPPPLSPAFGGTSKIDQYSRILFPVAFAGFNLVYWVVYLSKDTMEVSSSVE
Procedure, shortened: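 Cells scraped into PBS, spun at 3000g, resuspended in 10 mM KH₂PO₄/100 mM KCl pH 7.4. Nonspecific binding with 10⁻⁵ M diazepam; 1 h to equilibrium at 4 °C; filtration, ice-cold buffer wash, scintillation counting.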

Compared with `CCOC(=O)c1ncn2c1[C@H]1CCCN1C(=O)c1cc(C#C[Si](C)(C)C)ccc1-2`, `C#Cc1ccc2c(c1)C(=O)N1CCC[C@@H]1c1c(C(=O)OCC)ncn1-2` is lower in Ki: over 1000 nM for the first, 61 nM for the second. The second binds more tightly here.

`CN1Cc2c(CCl)ncn2-c2ccc(Cl)cc2C1=O` and `CCCCCc1ncn2c1CN(C)C(=O)c1cc(Cl)ccc1-2` cannot be ordered by Ki: over 300 nM for the first, 960 nM for the second.

`CN1Cc2c(C(=O)OCC3CC3)ncn2-c2ccc(Cl)cc2C1=O` and `CCOC(=O)c1ncn2c1CN(C)C(=O)c1cc(C#C[Si](C)(C)C)ccc1-2` are within 1.5-fold of each other in Ki: 168 nM for the first, 114 nM for the second.

`COc1ccc2c(c1)C(=O)N(C)Cc1c(C(=O)OC(C)(C)C)ncn1-2` was tested, and the Ki was 8.28 nM.

target: GABA-A receptor; alpha-1/beta-3/gamma-2 (Homo sapiens) (UniProt P14867+P18507+P28472); experiment: It is the ratio of Ki value for alpha-1-beta-3-gamma-2 to that of alpha-5-beta-3-gamma-2; type: protein-complex assay

First: CN1Cc2c(CCl)ncn2-c2ccc(Cl)cc2C1=O
Second: CCCCCc1ncn2c1CN(C)C(=O)c1cc(Cl)ccc1-2
The Ratio of the first is higher: over 10.5 for the first, 5.6 for the second.

Going from `CN1Cc2c(C(=O)OCC3CC3)ncn2-c2ccc(Cl)cc2C1=O` to `CCOC(=O)c1ncn2c1CN(C)C(=O)c1cc(C#C[Si](C)(C)C)ccc1-2`, the Ratio rises from 1.7 to 24.2.

Going from `COc1ccc2c(c1)C(=O)N(C)Cc1c(C(=O)OC(C)(C)C)ncn1-2` to `C#Cc1ccc2c(c1)C(=O)N1CCC[C@@H]1c1c(C(=O)OCC)ncn1-2`, the Ratio rises from 23 to 39.

target: T2, GABA-A receptor; alpha-1/beta-3/gamma-2 (Homo sapiens, UniProt P14867+P18507+P28472); experiment: Binding affinity against alpha-1-beta-3-gamma-2 GABAA/BzR receptor subtype.; type: protein-complex assay
T2 sequence (P14867 whole entry): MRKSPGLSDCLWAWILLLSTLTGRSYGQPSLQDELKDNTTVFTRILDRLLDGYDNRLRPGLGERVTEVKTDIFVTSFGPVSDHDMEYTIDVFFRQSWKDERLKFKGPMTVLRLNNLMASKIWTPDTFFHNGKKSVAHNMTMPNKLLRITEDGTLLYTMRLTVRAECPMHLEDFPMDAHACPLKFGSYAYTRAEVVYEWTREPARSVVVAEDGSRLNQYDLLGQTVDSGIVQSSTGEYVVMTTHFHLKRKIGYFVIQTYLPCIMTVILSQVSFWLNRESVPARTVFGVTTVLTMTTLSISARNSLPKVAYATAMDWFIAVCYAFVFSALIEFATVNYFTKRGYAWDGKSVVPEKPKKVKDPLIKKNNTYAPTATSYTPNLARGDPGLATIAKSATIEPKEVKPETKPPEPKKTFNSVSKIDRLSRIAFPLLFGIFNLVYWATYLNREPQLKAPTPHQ
T2 sequence (P18507 whole entry): T1 sequence (P18507 whole entry)
T2 sequence (P28472 whole entry): T1 sequence (P28472 whole entry)

Compared with `CCOC(=O)c1ncn2c1[C@H]1CCCN1C(=O)c1cc(C#C[Si](C)(C)C)ccc1-2`, `C#Cc1ccc2c(c1)C(=O)N1CCC[C@@H]1c1c(C(=O)OCC)ncn1-2` is lower in Ki: over 1000 nM for the first, 283 nM for the second. The second binds more tightly here.

`CN1Cc2c(CCl)ncn2-c2ccc(Cl)cc2C1=O` and `CCCCCc1ncn2c1CN(C)C(=O)c1cc(Cl)ccc1-2` cannot be ordered by Ki: over 300 nM for the first, 2050 nM for the second.

Going from `CN1Cc2c(C(=O)OCC3CC3)ncn2-c2ccc(Cl)cc2C1=O` to `COc1ccc2c(c1)C(=O)N(C)Cc1c(C(=O)OC(C)(C)C)ncn1-2`, the Ki falls from 16.4 nM to 6.74 nM (2.4-fold). The second binds more tightly here.

target: T3, GABA-A receptor; alpha-3/beta-3/gamma-2 (Homo sapiens, UniProt P18507+P28472+P34903); experiment: Binding affinity against alpha-3-beta-3-gamma-2 GABAA/BzR receptor subtype.; type: protein-complex assay
T3 sequence (P18507 whole entry): T1 sequence (P18507 whole entry)
T3 sequence (P28472 whole entry): T1 sequence (P28472 whole entry)
T3 sequence (P34903 whole entry): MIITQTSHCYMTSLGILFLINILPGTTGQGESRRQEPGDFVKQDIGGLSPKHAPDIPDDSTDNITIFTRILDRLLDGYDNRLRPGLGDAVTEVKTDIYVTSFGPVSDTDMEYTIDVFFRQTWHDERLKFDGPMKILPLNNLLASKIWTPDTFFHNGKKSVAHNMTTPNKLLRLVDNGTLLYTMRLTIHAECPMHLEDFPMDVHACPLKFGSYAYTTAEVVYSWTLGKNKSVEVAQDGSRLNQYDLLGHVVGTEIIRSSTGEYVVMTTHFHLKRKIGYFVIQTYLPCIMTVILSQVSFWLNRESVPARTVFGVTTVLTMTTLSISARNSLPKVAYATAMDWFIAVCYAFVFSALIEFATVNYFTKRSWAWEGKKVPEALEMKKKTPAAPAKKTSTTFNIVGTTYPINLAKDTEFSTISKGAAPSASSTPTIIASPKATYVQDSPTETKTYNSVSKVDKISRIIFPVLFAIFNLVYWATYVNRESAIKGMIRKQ

First: CCOC(=O)c1ncn2c1[C@H]1CCCN1C(=O)c1cc(C#C[Si](C)(C)C)ccc1-2
Second: C#Cc1ccc2c(c1)C(=O)N1CCC[C@@H]1c1c(C(=O)OCC)ncn1-2
The Ki of the first is higher: over 1000 nM for the first, 102 nM for the second.

`CN1Cc2c(CCl)ncn2-c2ccc(Cl)cc2C1=O` and `CCCCCc1ncn2c1CN(C)C(=O)c1cc(Cl)ccc1-2` cannot be ordered by Ki: over 300 nM for the first, 2910 nM for the second.

Compared with `CN1Cc2c(C(=O)OCC3CC3)ncn2-c2ccc(Cl)cc2C1=O`, `CCOC(=O)c1ncn2c1CN(C)C(=O)c1cc(C#C[Si](C)(C)C)ccc1-2` is 4.7-fold higher in Ki: 42.5 nM for the first, 198 nM for the second. The first binds more tightly here.

`COc1ccc2c(c1)C(=O)N(C)Cc1c(C(=O)OC(C)(C)C)ncn1-2` was tested, and the Ki was 7.42 nM.

target: T4, GABA-A receptor; alpha-2/beta-3/gamma-2 (Homo sapiens, UniProt P18507+P28472+P47869); experiment: Binding affinity tested against alpha-2-beta-3-gamma-2 GABAA/BzR receptor subtype.; type: protein-complex assay
T4 sequence (P18507 whole entry): T1 sequence (P18507 whole entry)
T4 sequence (P28472 whole entry): T1 sequence (P28472 whole entry)
T4 sequence (P47869 whole entry): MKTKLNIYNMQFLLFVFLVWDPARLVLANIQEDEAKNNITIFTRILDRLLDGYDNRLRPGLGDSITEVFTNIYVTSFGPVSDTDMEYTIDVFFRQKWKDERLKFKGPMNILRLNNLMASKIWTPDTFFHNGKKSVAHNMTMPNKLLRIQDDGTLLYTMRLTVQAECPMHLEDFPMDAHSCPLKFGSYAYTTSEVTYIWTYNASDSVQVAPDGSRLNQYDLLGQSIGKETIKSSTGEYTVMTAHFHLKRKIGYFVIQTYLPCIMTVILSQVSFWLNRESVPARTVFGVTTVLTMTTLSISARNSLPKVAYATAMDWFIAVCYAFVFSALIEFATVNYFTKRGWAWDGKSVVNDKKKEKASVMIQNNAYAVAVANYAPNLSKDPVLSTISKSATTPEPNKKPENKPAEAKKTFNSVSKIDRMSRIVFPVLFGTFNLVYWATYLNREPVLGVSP

Compared with `CCOC(=O)c1ncn2c1[C@H]1CCCN1C(=O)c1cc(C#C[Si](C)(C)C)ccc1-2`, `C#Cc1ccc2c(c1)C(=O)N1CCC[C@@H]1c1c(C(=O)OCC)ncn1-2` is lower in Ki: over 1000 nM for the first, 318 nM for the second. The second binds more tightly here.

`CN1Cc2c(CCl)ncn2-c2ccc(Cl)cc2C1=O` and `CCCCCc1ncn2c1CN(C)C(=O)c1cc(Cl)ccc1-2` cannot be ordered by Ki: over 300 nM for the first, 2900 nM for the second.

Compared with `CN1Cc2c(C(=O)OCC3CC3)ncn2-c2ccc(Cl)cc2C1=O`, `CCOC(=O)c1ncn2c1CN(C)C(=O)c1cc(C#C[Si](C)(C)C)ccc1-2` is 2.9-fold higher in Ki: 48.2 nM for the first, 142 nM for the second. The first binds more tightly here.
